Bioassay records: PubChem, Sanford-Burnham Center for Chemical Genomics
CCR6 antagonist – antagonists of human CCR6 receptor; CHO-K1 CCR6 PathHunter beta-arrestin, luminescence, CCL20-stimulated; AID 493098; 340,000 tested, 0.49% active; P51684; inhibition, % at 20 µM;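 active = compounds whose inhibition of the agonist-driven luminescence signal at 20 µM reaches about 50%, limit read from the data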;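 note: cells stimulated with CCL20 at 14 nM final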
APJ antag – APJ receptor antagonism | inhibition, % at 20 µM | P35414 | CHO-K1 APJ beta-arrestin complementation, luminescence | 330,000 tested, 0.32% active;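 active = inhibition above about 40% at 20 µM, limit read from the data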;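 note: cells challenged with 10 nM apelin-13 agonist together with compound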
Target sequence (P35414 whole entry, looked up): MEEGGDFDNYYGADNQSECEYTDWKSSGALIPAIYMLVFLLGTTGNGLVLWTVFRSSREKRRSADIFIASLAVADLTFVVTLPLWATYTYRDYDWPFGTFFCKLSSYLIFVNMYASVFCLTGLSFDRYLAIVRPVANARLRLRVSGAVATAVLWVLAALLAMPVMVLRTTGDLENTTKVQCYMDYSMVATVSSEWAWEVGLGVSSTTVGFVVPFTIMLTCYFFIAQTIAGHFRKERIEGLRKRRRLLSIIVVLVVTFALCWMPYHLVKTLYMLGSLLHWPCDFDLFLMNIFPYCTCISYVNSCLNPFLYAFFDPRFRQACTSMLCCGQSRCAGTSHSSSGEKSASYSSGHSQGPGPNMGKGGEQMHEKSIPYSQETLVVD
APJ ag – activates the human apelin receptor APJ | P35414 | CHO-K1 APJ PathHunter beta-arrestin, luminescence; 0% DMSO wells, 100% apelin | activation, % at 20 µM | 330,000 tested, 0.11% active | AID 2520;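 active = activation more than six SD over the plate average, tested at 20 µM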
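Material: CHO-K1 APJ beta-arrestin complementation cell line; Input: cell density 1000 per well; Incubation: compound stimulation 90 min at 25 °C, detection 60 min; Signal: luminescence from split beta-galactosidase complementation, Galacton Star/Emerald II substrate; Controls: DMSO-only wells as negative, 10 nM Apelin-13 as positive control.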
CXCR6 inh – blocks human CXCR6 beta-arrestin recruitment | CHO-K1 PathHunter CXCR6 beta-arrestin, luminescence | 360,000 tested, 0.36% active | inhibition, % at 20 µM; in the data active = inhibition above about 34%, passing the limit was not always enough;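 note: antagonist mode with CXCL16 agonist at 10 nM final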
Target sequence (O00574 whole entry, looked up): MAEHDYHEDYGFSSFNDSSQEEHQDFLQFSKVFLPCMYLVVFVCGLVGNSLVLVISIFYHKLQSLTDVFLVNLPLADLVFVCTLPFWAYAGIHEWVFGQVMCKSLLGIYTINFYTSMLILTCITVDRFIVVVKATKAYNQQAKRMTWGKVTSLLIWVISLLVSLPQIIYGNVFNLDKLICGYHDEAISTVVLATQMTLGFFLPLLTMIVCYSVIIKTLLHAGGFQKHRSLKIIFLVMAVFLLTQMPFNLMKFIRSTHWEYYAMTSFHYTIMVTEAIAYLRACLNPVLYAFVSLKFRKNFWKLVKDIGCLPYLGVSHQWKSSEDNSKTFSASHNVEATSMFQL
EBI2 antag – blocks human EBI2 receptor beta-arrestin signaling | 360,000 tested, 0.81% active | EBI2 beta-arrestin recruitment, luminescence, 7a,25-OHC stimulated | inhibition, % at 5 µM | AID 651636 | P32249; in the data active = inhibition above about 38%;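 note: enzyme fragment complementation signal reports receptor beta-arrestin coupling in cells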
EBI2 conf – EBI2 (human) antagonism, single concentration confirmation; AID 651997; EBI2 beta-arrestin luminescence, 7a,25-OHC antagonism; 2,400 tested, 29% active; inhibition, % at 5 µM; shares compounds with EBI2 antag;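 active = inhibition of at least 50%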
EBI2 agonist – counter-screen for EBI2 antagonists: EBI2 agonist activity | shares compounds with EBI2 antag | EBI2-expressing cells, agonist mode, luminescence, 60 min; 0% vehicle, 100% 7α,25-dihydroxycholesterol control | activation, % at 5 µM | 2,400 tested, under 10 active | AID 652000;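 active = activation of at least 50%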
bGal counter – beta-galactosidase inhibition counter-screen; purified beta-galactosidase, luminescent Galacton Star, 15 min; inhibition, % at 5 µM; shares compounds with EBI2 antag; 2,400 tested, 1% active; AID 652176;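 active = replicate-average signal at least 3 plate SD below neutral wells, shown as high inhibition, flagging enzyme-inhibiting false positives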;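 note: higher means stronger loss of beta-gal luminescence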
Each line names hits and unclear results; the compound was inactive in the other large screens (follow-up assays come after a bar, where shown). An excerpt weighted towards active compounds, which were near 1.5% of everything screened.

CCC(=O)N1CCC1(C)C(=O)Nc1ccc(OC(F)F)cc1 (configuration not stated)	none (no result: CCR6 antagonist, APJ antag, APJ ag)
COc1cc(/C=C(\C#N)C(N)=O)ccc1OS(=O)(=O)c1ccc(C)cc1	EBI2 antag 52.4 | EBI2 conf 56.2 | EBI2 agonist inactive | bGal counter inactive
Cn1nc(C(C)(C)C)cc1NC(=O)C1(C)CCN1C(=O)c1ccccc1CCc1ccccc1 (configuration not stated)	none (no result: CCR6 antagonist, APJ antag, APJ ag)
O=C(C[n+]1ccc(C(=O)NCc2ccccc2)cc1)c1ccc(OC(F)F)cc1	none
CN1NC(c2ccccc2)NN(C)C1=O	none (no result: CCR6 antagonist, APJ antag, APJ ag)
Cc1cc(C(=O)N/N=C/c2c(C)nn(-c3ccccc3)c2C)n[nH]1	none
CCCS(=O)(=O)NC(=O)C1(C)CCN(C(=O)c2ccc(OC)cc2)C1 (configuration not stated)	none (no result: CCR6 antagonist, APJ antag, APJ ag)
CN1CCN(C(=O)/C=C/c2ccc(Cl)cc2)CC1	EBI2 antag 93 | EBI2 conf 79 | EBI2 agonist inactive | bGal counter inactive
Cc1ccc(S(=O)(=O)NCc2ccccc2Br)cc1	none (no result: CCR6 antagonist, APJ antag, APJ ag, CXCR6 inh)
Cc1ccc(CNC(=O)C2CCN(S(=O)(=O)c3c(C)noc3C)CC2)cc1	EBI2 antag 47.2 | EBI2 conf inactive | EBI2 agonist inactive | bGal counter inactive
COc1ccc(C(=O)Cn2c(C(=O)/C=C/c3ccccc3)nc3ccccc32)cc1	EBI2 antag 53.1 | EBI2 conf inactive | EBI2 agonist inactive | bGal counter inactive
CC(C)C(=O)N1CCC1(C)C(=O)NCc1ccc(F)cc1Cl (configuration not stated)	none (no result: CCR6 antagonist, APJ antag, APJ ag)
COC(=O)C1=CN(c2ccc(N3CCOCC3)cc2)C(N)=C(C#N)C1c1ccc(-c2ccccc2)cc1 (configuration not stated)	none (no result: CCR6 antagonist, APJ antag, APJ ag, CXCR6 inh)
O=C(CN(c1ccccc1)S(=O)(=O)c1ccccc1)NCCSc1nc2ccccc2s1	EBI2 antag 59 | EBI2 conf 53 | EBI2 agonist inactive | bGal counter inactive
CCN1CCN(C(=O)c2cc(=O)c3cc(C)ccc3o2)CC1	EBI2 antag 67 | EBI2 conf inactive | EBI2 agonist inactive | bGal counter inactive
O=C(CCS(=O)(=O)c1ccc(F)cc1)Nc1nc(-c2ccccn2)cs1	none
CC(C)=NNc1cnnc2ccc([N+](=O)[O-])cc12	none (no result: CCR6 antagonist, APJ antag, APJ ag)
O=C(CN1CCN(S(=O)(=O)c2ccccc2)CC1)Nc1ccc(Cl)c(Cl)c1	EBI2 antag 60.6 | EBI2 conf inactive | EBI2 agonist inactive | bGal counter inactive
CS(=O)(=O)N1CCN(C(=O)COc2ccc3ccccc3c2)CC1	EBI2 antag 78.6 | EBI2 conf inactive | EBI2 agonist inactive | bGal counter inactive
COc1ccccc1C#CC1=CC(=O)CC(C)(C)C1	none (no result: CCR6 antagonist, APJ antag, APJ ag)
Cc1ccc(C)c(N2CCN(C(=O)c3csc4ccccc34)CC2)c1	EBI2 antag 48 | EBI2 conf inactive | EBI2 agonist inactive | bGal counter inactive
COc1ccc(S(=O)(=O)N2CCN(CCOc3ccc(Br)cc3)CC2)cc1OC	EBI2 antag 58 | EBI2 conf inactive | EBI2 agonist inactive | bGal counter inactive
CNC(=O)OCc1nc(SSC(C)(C)C)n(C)c1COC(=O)NC	none (no result: APJ antag, APJ ag)
COc1ccc2cc(C(c3nnnn3C3CCCCC3)N3CCCCCC3)c3nnnn3c2c1 (configuration not stated)	EBI2 antag 54.0 | EBI2 conf inactive | EBI2 agonist inactive | bGal counter inactive
O=C(/C=C/c1ccccc1)N1CCC(Cc2ccccc2)CC1	EBI2 antag 89.5 | EBI2 conf 77.5 | EBI2 agonist inactive | bGal counter inactive
COc1ccc(CCN2CC(C(=O)N(C)Cc3ccc(C)o3)CCC2=O)cc1 (configuration not stated)	EBI2 antag 45 | EBI2 conf inactive | EBI2 agonist inactive | bGal counter inactive
Cc1ccc(CNC(=O)C2CCN(S(=O)(=O)c3cccs3)CC2)cc1	EBI2 antag 59.8 | EBI2 conf 50.6 | EBI2 agonist inactive | bGal counter inactive
COc1ccccc1Cc1c(C(C)(C)C)nc2ccc(C)cn12	none (no result: CCR6 antagonist, APJ antag, APJ ag)
O=C(COc1ccccc1)NCC(=O)N/N=C/c1ccc(Br)cc1	EBI2 antag 38 | EBI2 conf inactive | EBI2 agonist inactive | bGal counter inactive
Cc1ccc(C(=O)COC(=O)CCS(=O)(=O)c2ccccc2)cc1[N+](=O)[O-]	none
COc1ccc(CN2CCN(C(=O)c3ccc(-c4ccccc4)cc3)CC2)c(OC)c1OC	EBI2 antag 68.4 | EBI2 conf inactive | EBI2 agonist inactive | bGal counter inactive
Cc1cc2nc(-c3ccc(SCC(=O)Nc4nccs4)nc3)[nH]c2cc1C	EBI2 antag 55 (no result: APJ antag, APJ ag) | EBI2 conf inactive | EBI2 agonist inactive | bGal counter inactive
O=C1NC(=Nc2ccccc2)S/C1=C\c1cccnc1	EBI2 antag 45 | EBI2 conf 51 | EBI2 agonist inactive | bGal counter inactive
O=C1C=C(c2cccc(Cl)c2)C[C@@H](c2ccc(Cl)cc2)C1	EBI2 antag 53.0 | EBI2 conf inactive | EBI2 agonist inactive | bGal counter inactive
Cc1ccc(N(CC(=O)NCCSc2nc3ccccc3s2)S(=O)(=O)c2ccccc2)c(C)c1	EBI2 antag 46 | EBI2 conf inactive | EBI2 agonist inactive | bGal counter inactive
CCOC(=O)[C@]12CCCC=C1N(Cc1ccc3c(c1)OCO3)C(=O)[C@H](CC(=O)NCC13CC4CC(CC(C4)C1)C3)C2	none (no result: CCR6 antagonist, APJ antag, APJ ag)
O=C(NCc1ccccc1)C1C(c2ccccc2)=Nc2ccccc2N1C(=O)c1cccnc1 (configuration not stated)	none (no result: CCR6 antagonist, APJ antag, APJ ag, CXCR6 inh)
O=C(COC(=O)/C=C/c1cccs1)NC(c1ccccc1)c1ccccc1	EBI2 antag 61.6 | EBI2 conf inactive | EBI2 agonist inactive | bGal counter inactive
Brc1ccc(-c2nnc3sc(CN4CCN(c5ccccc5)CC4)cn23)cc1	EBI2 antag 75.2 | EBI2 conf inactive | EBI2 agonist inactive | bGal counter inactive
Cc1c(C(=O)N2CCN(CCc3ccccc3)CC2)oc2ccccc12	none
CC(C(=O)NCCS(=O)(=O)c1ccc(Br)cc1)S(=O)(=O)c1ccc(Cl)cc1 (configuration not stated)	none
OCCNc1ncnc2c1ncn2[C@H]1CN(Cc2ccncc2)C[C@@H](CO)O1	none (no result: CCR6 antagonist, APJ antag, APJ ag)
N#Cc1cc(-c2ccc(Cl)cc2)cn(Cc2c(Cl)cccc2Cl)c1=O	EBI2 antag 45 | EBI2 conf inactive | EBI2 agonist inactive | bGal counter inactive
COc1ccc([C@H]2[C@H](C(=O)C(C)(C)C)N3N=Cc4ccccc4C3[C@]23N=C(c2ccccc2)OC3=O)cc1 (some centres not stated)	none
CCOc1ccc(NC(=O)CN2CCN(CC(=O)Nc3cccc(F)c3)CC2)cc1	none
